Measurements: ChEMBL document CHEMBL3612027, “Substrate-guided optimization of the syringolins yields potent proteasome inhibitors with activity against leukemia cell lines” (Bioorg Med Chem, 2015)

Experiments:
[1] = target: T1, Proteasome Macropain subunit MB1 (Homo sapiens, UniProt P28074); experiment: Inhibition of human 20S proteasome beta5 subunit using Suc-LLVY-AMC as substrate by fluorescence assay
T1 sequence (P28074 whole entry): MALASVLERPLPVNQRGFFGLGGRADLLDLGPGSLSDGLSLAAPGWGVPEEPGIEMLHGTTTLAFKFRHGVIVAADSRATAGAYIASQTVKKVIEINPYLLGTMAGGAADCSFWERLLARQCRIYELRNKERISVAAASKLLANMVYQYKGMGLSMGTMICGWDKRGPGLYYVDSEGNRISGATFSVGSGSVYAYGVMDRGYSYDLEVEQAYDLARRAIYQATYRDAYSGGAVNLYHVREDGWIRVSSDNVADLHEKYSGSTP

CCRF-CEM = experiment: Cytotoxicity against human CCRF-CEM cells assessed as cell growth at 10 uM after 48 hrs relative to control; format: functional; details: read-out: Activity
How it was run: (§1)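 Run at the National Cancer Institute as a single-dose screen across its 60-cell-line cancer panel. Compound was tested at 10 micromolar, and growth was expressed as a percentage of negative-control cultures.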

HL-60(TB) = experiment: Cytotoxicity against human HL-60(TB) cells assessed as cell growth at 10 uM after 48 hrs relative to control; format: functional; details: HL-60, 48 h, read-out: Activity
How it was run: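 Run at the NCI as a single-dose screen: each compound at 10 micromolar across the 60-cancer-cell-line panel. Growth of each cell line in compound-containing media was expressed relative to negative-control cultures.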

MOLT-4 [2] = experiment: Cytotoxicity against human MOLT4 cells assessed as cell growth at 10 uM after 48 hrs relative to control; format: functional; details: MOLT-4, 48 h, read-out: Activity; how it was run: as §1
SR = experiment: Cytotoxicity against human SR cells assessed as cell growth at 10 uM after 48 hrs relative to control; format: functional; details: read-out: Activity
How it was run: (§2)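 Submitted to the National Cancer Institute for a single-dose screen at 10 micromolar against 60 cancer cell lines. Growth is expressed relative to negative-control cultures.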

NCI-H23 = experiment: Cytotoxicity against human NCI-H23 cells assessed as cell growth at 10 uM after 48 hrs relative to control; format: functional; details: NCI-H23, 48 h, read-out: Activity; how it was run: as §1
NCI-H460 = experiment: Cytotoxicity against human NCI-H460 cells assessed as cell growth at 10 uM after 48 hrs relative to control; format: functional; details: NCI-H460, 48 h, read-out: Activity; how it was run: as §1
HCT-116 = experiment: Cytotoxicity against human HCT116 cells assessed as cell growth at 10 uM after 48 hrs relative to control; format: functional; details: HCT-116, 48 h, read-out: Activity; how it was run: as §1
HT-29 = experiment: Cytotoxicity against human HT-29 cells assessed as cell growth at 10 uM after 48 hrs relative to control; format: functional; details: HT-29, 48 h, read-out: Activity; how it was run: as §1
SW-620 = experiment: Cytotoxicity against human SW620 cells assessed as cell growth at 10 uM after 48 hrs relative to control; format: functional; details: SW-620, 48 h, read-out: Activity; how it was run: as §2
SF-539 = experiment: Cytotoxicity against human SF539 cells assessed as cell growth at 10 uM after 48 hrs relative to control; format: functional; details: SF-539, 48 h, read-out: Activity; how it was run: as §1
U-251 = experiment: Cytotoxicity against human U251 cells assessed as cell growth at 10 uM after 48 hrs relative to control; format: functional; details: U-251, 48 h, read-out: Activity; how it was run: as §2
Malme-3M = experiment: Cytotoxicity against human MALME-3M cells assessed as cell growth at 10 uM after 48 hrs relative to control; format: functional; details: read-out: Activity; how it was run: as §1
M14 = experiment: Cytotoxicity against human M14 cells assessed as cell growth at 10 uM after 48 hrs relative to control; format: functional; details: M14, 48 h, read-out: Activity; how it was run: as §1
MDA-MB-435 = experiment: Cytotoxicity against human MDA-MB-435 cells assessed as cell growth at 10 uM after 48 hrs relative to control; format: functional; details: MDA-MB-435, 48 h, read-out: Activity; how it was run: as §1
SK-MEL-2 = experiment: Cytotoxicity against human SK-MEL-2 cells assessed as cell growth at 10 uM after 48 hrs relative to control; format: functional; details: SK-MEL-2, 48 h, read-out: Activity; how it was run: as §1
UACC-257 = experiment: Cytotoxicity against human UACC257 cells assessed as cell growth at 10 uM after 48 hrs relative to control; format: functional; details: UACC-257, 48 h, read-out: Activity; how it was run: as §2
UACC-62 = experiment: Cytotoxicity against human UACC62 cells assessed as cell growth at 10 uM after 48 hrs relative to control; format: functional; details: UACC-62, 48 h, read-out: Activity; how it was run: as §2
IGROV-1 = experiment: Cytotoxicity against human IGROV1 cells assessed as cell growth at 10 uM after 48 hrs relative to control; format: functional; details: IGROV-1, 48 h, read-out: Activity; how it was run: as §1
OVCAR-3 = experiment: Cytotoxicity against human OVCAR3 cells assessed as cell growth at 10 uM after 48 hrs relative to control; format: functional; details: OVCAR-3, 48 h, read-out: Activity; how it was run: as §1
OVCAR-8 = experiment: Cytotoxicity against human OVCAR8 cells assessed as cell growth at 10 uM after 48 hrs relative to control; format: functional; details: OVCAR-8, 48 h, read-out: Activity; how it was run: as §1
NCI/ADR-RES = experiment: Cytotoxicity against human NCI/ADR-RES cells assessed as cell growth at 10 uM after 48 hrs relative to control; format: functional; details: read-out: Activity; how it was run: as §1
786-0 = experiment: Cytotoxicity against human 786-0 cells assessed as cell growth at 10 uM after 48 hrs relative to control; format: functional; details: 786-0, 48 h, read-out: Activity; how it was run: as §1
A498 = experiment: Cytotoxicity against human A498 cells assessed as cell growth at 10 uM after 48 hrs relative to control; format: functional; details: A498, 48 h, read-out: Activity; how it was run: as §1
ACHN = experiment: Cytotoxicity against human ACHN cells assessed as cell growth at 10 uM after 48 hrs relative to control; format: functional; details: read-out: Activity; how it was run: as §1
SN12C = experiment: Cytotoxicity against human SN12C cells assessed as cell growth at 10 uM after 48 hrs relative to control; format: functional; details: read-out: Activity; how it was run: as §2
TK-10 = experiment: Cytotoxicity against human TK10 cells assessed as cell growth at 10 uM after 48 hrs relative to control; format: functional; details: TK-10, 48 h, read-out: Activity; how it was run: as §2
PC-3 = experiment: Cytotoxicity against human PC3 cells assessed as cell growth at 10 uM after 48 hrs relative to control; format: functional; details: PC-3, 48 h, read-out: Activity; how it was run: as §1
DU-145 = experiment: Cytotoxicity against human DU145 cells assessed as cell growth at 10 uM after 48 hrs relative to control; format: functional; details: DU-145, 48 h, read-out: Activity; how it was run: as §1
MDA-MB-231 = experiment: Cytotoxicity against human MDA-MB-231 cells assessed as cell growth at 10 uM after 48 hrs relative to control; format: functional; details: MDA-MB-231, 48 h, read-out: Activity; how it was run: as §1
[3] = Cytotoxicity against human Hs578T cells assessed as cell growth at 10 uM after 48 hrs relative to control; format: functional; details: Hs-578T, read-out: Activity; how it was run: as §1
BT-549 = experiment: Cytotoxicity against human BT549 cells assessed as cell growth at 10 uM after 48 hrs relative to control; format: functional; details: BT-549, 48 h, read-out: Activity; how it was run: as §1
HL-60 = experiment: Cytotoxicity against human HL60 cells after 48 hrs; format: functional; details: HL-60, 48 h
MOLT-4 [4] = experiment: Cytotoxicity against human MOLT4 cells after 48 hrs; format: functional; details: MOLT-4, 48 h

| Compound | Ki [1] | growth at 10 µM (CCRF-CEM) | growth at 10 µM (HL-60(TB)) | growth at 10 µM (MOLT-4 [2]) | growth at 10 µM (SR) | growth at 10 µM (NCI-H23) | growth at 10 µM (NCI-H460) | growth at 10 µM (HCT-116) | growth at 10 µM (HT-29) | growth at 10 µM (SW-620) | growth at 10 µM (SF-539) | growth at 10 µM (U-251) | growth at 10 µM (Malme-3M) | growth at 10 µM (M14) | growth at 10 µM (MDA-MB-435) | growth at 10 µM (SK-MEL-2) | growth at 10 µM (UACC-257) | growth at 10 µM (UACC-62) | growth at 10 µM (IGROV-1) | growth at 10 µM (OVCAR-3) | further results |
| --- | --- | --- | --- | --- | --- | --- | --- | --- | --- | --- | --- | --- | --- | --- | --- | --- | --- | --- | --- | --- | --- |
| COC(=O)[C@@H](NC(=O)N[C@@H](Cc1ccccc1)C(=O)N[C@H]1CCCCNC(=O)/C=C/[C@H](C(C)C)NC1=O)C(C)C | 950 nM | 55.1% | 62.5% | 49.2% | 8.54% | 44.1% | 59.6% | 26.5% | 31.1% | 38.5% | 5.04% | 17.4% | 77% | 86.6% | -59.9% | 12.7% | 58.5% | 29% | 45.1% | 1.28% | growth at 10 µM (OVCAR-8): 92.3%; growth at 10 µM (NCI/ADR-RES): 105%; growth at 10 µM (786-0): 97.5%; growth at 10 µM (A498): 104%; growth at 10 µM (ACHN): 102%; growth at 10 µM (SN12C): 75.6%; growth at 10 µM (TK-10): 93.6%; growth at 10 µM (PC-3): 75%; growth at 10 µM (DU-145): 53.1%; growth at 10 µM (MDA-MB-231): 60.8%; growth at 10 µM [3]: 40.9%; growth at 10 µM (BT-549): 29.6% |
| COC(=O)[C@@H](NC(=O)N[C@H](C(=O)N[C@H]1CCCCNC(=O)/C=C/[C@H](C(C)C)NC1=O)C(C)C)C(C)C | 2120 nM | 15.1% | 27.2% | 10.2% | 7.05% | 34.2% | 28.9% | 21.2% | 11.7% | 30.3% | -19.4% | 8.29% | 29.9% | 64.5% | -55.5% | 1.6% | 33.4% | 13.3% | 33.4% | -39.6% | GI50 (HL-60): 5410 nM; GI50 (MOLT-4 [4]): 4730 nM; growth at 10 µM (OVCAR-8): 86.4%; growth at 10 µM (NCI/ADR-RES): 100%; growth at 10 µM (786-0): 83.3%; growth at 10 µM (A498): 43.2%; growth at 10 µM (ACHN): 96.4%; growth at 10 µM (SN12C): 15.8%; growth at 10 µM (TK-10): 85.8%; growth at 10 µM (PC-3): 62%; growth at 10 µM (DU-145): 42%; growth at 10 µM (MDA-MB-231): 24.4%; growth at 10 µM [3]: 4.52%; growth at 10 µM (BT-549): 5.44% |
| COC(=O)[C@@H](NC(=O)N[C@H](C(=O)N[C@H]1CCCCNC(=O)/C=C/[C@H](Cc2c[nH]c3ccccc23)NC1=O)C(C)C)C(C)C | 1710 nM | 15.8% | 17.6% | 8.54% | 9.87% | 38.2% | 45.5% | 37.4% | 3.42% | 58.3% | -14.4% | 27.4% | 47.9% | 86.7% | -81.5% | 17.4% | 65.4% | 60.7% | 24.7% | -42.9% | growth at 10 µM (OVCAR-8): 97.1%; growth at 10 µM (NCI/ADR-RES): 98.4%; growth at 10 µM (786-0): 83.9%; growth at 10 µM (A498): 37.9%; growth at 10 µM (ACHN): 90.8%; growth at 10 µM (SN12C): 2.96%; growth at 10 µM (TK-10): 94.1%; growth at 10 µM (PC-3): 76.3%; growth at 10 µM (DU-145): 52%; growth at 10 µM (MDA-MB-231): 39%; growth at 10 µM [3]: 9.21%; growth at 10 µM (BT-549): 8.05% |
